# Experimental data pooled from the literature.
# GLO1: Lactoylglutathione lyase (GLO1, Homo sapiens, UniProt Q04760)
# MAOB: Amine oxidase [flavin-containing] B (MAOB, Homo sapiens, UniProt P27338)
SMILES,target,effect on,action,method,concentration,notes,inhibition
CCN1/C(=C/C(C)=O)Sc2ccc(F)cc21,"Endothelin receptor type B (EDNRB, Homo sapiens, UniProt P24530)",ligand displacement,,radioligand,10 µM,,0%
O=C(N[C@@H](CSCc1ccccc1)C(=O)NO)c1ccccc1,GLO1,enzyme activity,inhibitor,,1 µM,,31.4%
NC/C(=C\F)COc1cccc(Cn2c(=S)[nH]c(=O)c3[nH]cnc32)c1,"Histamine H1 receptor (HRH1, Homo sapiens, UniProt P35367)",ligand displacement,,radioligand,10 µM,,< 50%
Cc1cc(O)c(-c2ccc([C@@H](C)CN(C)C)cc2)c2c1[nH]c(=O)c1sccc12,"Serine/threonine-protein kinase NLK (NLK, Homo sapiens, UniProt Q9UBE8)",cell-free assay,inhibitor,,0.1 µM,lysate,-4.94%
O=C(Nc1cccc(Cl)c1)c1ccc2c(c1)C(=O)NC2=O,MAOB,enzyme activity,inhibitor,,1 µM,,63.9%
O=C(N[C@@H](CSCc1ccc([N+](=O)[O-])cc1)C(=O)NO)c1ccccc1,GLO1,enzyme activity,inhibitor,,1 µM,,46.1%
O=C(Nc1ccccc1)c1ccc2c(c1)C(=O)NC2=O,MAOB,enzyme activity,inhibitor,,1 µM,,25%
Cc1cc(F)cc2c(CCC(=O)N[C@@H]3C(=O)NC[C@H]3O)c(-c3ccc(F)cc3)[nH]c12,"Beta-1 adrenergic receptor (ADRB1, Homo sapiens, UniProt P08588)",cell-free assay,,,10 µM,,-1.5%
O=C(Nc1cccc(F)c1)c1ccc2c(c1)C(=O)NC2=O,MAOB,enzyme activity,inhibitor,,1 µM,,< 5%
C#Cc1cc(-c2cc(Nc3nc(N[C@@H](C)c4ccc(F)cn4)ncc3Cl)n[nH]2)ccc1C=O,"Ribosomal protein S6 kinase alpha-6 (RPS6KA6, Homo sapiens, UniProt Q9UK32)",enzyme activity,inhibitor,,0.2 µM,,16.8%
